These results are taken from ChEMBL document CHEMBL4130456 (ACS Med Chem Lett, 2017).

The test system of data set [1] is Rattus norvegicus. Kind of data set: Antiarthritic activity in Lewis rat type-2 collagen-induced arthritis model assessed as reduction in joint erosion at 3 to 10 mg/kg, po bid administered prior to disease onset for 19 days starting from 5 days post type-2 collagen-induction measured post last dose by giemsa/safranin O staining based histopathological analysis. It counts as functional, organism-based. In outline: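 Rat collagen-induced arthritis, prophylactic regimen: dosing starts before disease onset, b.i.d. Readouts are anti-rat collagen antibodies, paw swelling, and histology (inflammatory cell infiltration, proteoglycan loss, joint erosion).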

The subject of data set [2] is Cynomolgus monkey. Kind of data set: Ex-vivo inhibition of PI3Kdelta in po dosed cynomolgus monkey assessed as reduction in anti-IgM-induced AKT phosphorylation at ser473 residue in whole blood pretreated up to 24 hrs followed by anti-IgM stimulation after 20 mins by flow cytometric analysis. Type of data set: functional, organism-based. The note with it: Macaca fascicularis.

Data set [3] concerns Rattus norvegicus. Kind of data set: Dose normalized Cmax in Sprague-Dawley rat at 3 mg/kg, po by RP-HPLC analysis. It counts as ADME, organism-based. The conditions noted are these: in vivo.
In data set [4] the target is 5-hydroxytryptamine receptor 2B (Homo sapiens, UniProt P41595). Put plainly: Inhibition of 5-HT2B (unknown origin) by calcium flux assay. Type of data set: functional. In short, it runs like this: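 Part of a 50-target safety panel covering GPCRs, ion channels and transporters.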
In data set [5] the target is Phosphatidylinositol 4,5-bisphosphate 3-kinase catalytic subunit gamma isoform (Homo sapiens, UniProt P48736). Kind of data set: Inhibition of PI3Kgamma (unknown origin) using phosphatidyl inositol as substrate measured after 30 mins by Alexa Fluor647-labelled ADP tracer based TR-FRET assay.
Data set [6] deals with Cynomolgus monkey. Kind of data set: Dose normalized AUC in cynomolgus monkey at 0.1 mg/kg, iv by RP-HPLC analysis. It counts as ADME, organism-based, Macaca fascicularis. The conditions noted are these: in vivo.
Data set [7] concerns the target 3',5'-cyclic-AMP phosphodiesterase 4D (Homo sapiens, UniProt Q08499). Put plainly: Inhibition of recombinant human PDE4D.
Data set [8] addresses Ribosomal protein S6 kinase alpha-5 (Homo sapiens) (UniProt O75582). Kind of data set: Inhibition of wild-type human partial length RPS6KA5 expressed in bacterial expression system at 10 uM by Kinomescan method relative to control.

The structures appear in SMILES notation. Activity calls are given as the source filed them. No cut-off for these calls is given here.

Sequence of 5-hydroxytryptamine receptor 2B (P41595 whole entry, canonical isoform): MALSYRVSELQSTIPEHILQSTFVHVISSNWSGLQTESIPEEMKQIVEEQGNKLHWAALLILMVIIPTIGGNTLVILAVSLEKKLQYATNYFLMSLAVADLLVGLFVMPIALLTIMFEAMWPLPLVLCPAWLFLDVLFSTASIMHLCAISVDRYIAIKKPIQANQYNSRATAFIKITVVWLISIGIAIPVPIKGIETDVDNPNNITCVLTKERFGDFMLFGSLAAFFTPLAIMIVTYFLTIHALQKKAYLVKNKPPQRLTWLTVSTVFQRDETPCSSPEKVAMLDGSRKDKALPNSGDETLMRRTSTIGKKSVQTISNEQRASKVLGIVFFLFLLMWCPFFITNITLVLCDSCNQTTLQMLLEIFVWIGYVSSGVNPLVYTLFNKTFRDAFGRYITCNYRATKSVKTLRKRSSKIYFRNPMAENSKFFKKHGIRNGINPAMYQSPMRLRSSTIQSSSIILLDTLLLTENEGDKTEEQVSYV
Sequence of 3',5'-cyclic-AMP phosphodiesterase 4D (Q08499 whole entry): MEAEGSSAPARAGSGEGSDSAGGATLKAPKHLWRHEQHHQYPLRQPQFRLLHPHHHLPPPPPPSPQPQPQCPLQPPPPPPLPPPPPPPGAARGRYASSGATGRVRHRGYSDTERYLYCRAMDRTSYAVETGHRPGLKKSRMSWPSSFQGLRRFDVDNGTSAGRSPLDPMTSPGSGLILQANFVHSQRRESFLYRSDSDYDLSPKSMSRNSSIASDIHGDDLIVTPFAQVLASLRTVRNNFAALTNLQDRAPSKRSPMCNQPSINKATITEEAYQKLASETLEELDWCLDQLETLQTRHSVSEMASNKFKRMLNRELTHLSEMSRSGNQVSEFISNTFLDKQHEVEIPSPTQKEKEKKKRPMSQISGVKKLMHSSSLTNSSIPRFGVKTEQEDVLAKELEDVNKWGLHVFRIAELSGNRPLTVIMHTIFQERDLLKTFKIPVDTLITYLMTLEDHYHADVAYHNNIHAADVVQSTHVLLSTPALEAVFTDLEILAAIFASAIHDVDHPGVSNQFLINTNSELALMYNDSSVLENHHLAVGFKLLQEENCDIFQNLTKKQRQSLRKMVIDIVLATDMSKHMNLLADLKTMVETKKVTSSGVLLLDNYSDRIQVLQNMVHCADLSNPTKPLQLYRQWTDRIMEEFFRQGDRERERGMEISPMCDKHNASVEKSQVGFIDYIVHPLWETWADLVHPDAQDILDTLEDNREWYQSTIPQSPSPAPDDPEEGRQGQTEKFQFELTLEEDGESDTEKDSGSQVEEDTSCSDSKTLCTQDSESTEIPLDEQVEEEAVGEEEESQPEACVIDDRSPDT
Sequence of Ribosomal protein S6 kinase alpha-5 (Homo sapiens) (O75582 whole entry, looked up): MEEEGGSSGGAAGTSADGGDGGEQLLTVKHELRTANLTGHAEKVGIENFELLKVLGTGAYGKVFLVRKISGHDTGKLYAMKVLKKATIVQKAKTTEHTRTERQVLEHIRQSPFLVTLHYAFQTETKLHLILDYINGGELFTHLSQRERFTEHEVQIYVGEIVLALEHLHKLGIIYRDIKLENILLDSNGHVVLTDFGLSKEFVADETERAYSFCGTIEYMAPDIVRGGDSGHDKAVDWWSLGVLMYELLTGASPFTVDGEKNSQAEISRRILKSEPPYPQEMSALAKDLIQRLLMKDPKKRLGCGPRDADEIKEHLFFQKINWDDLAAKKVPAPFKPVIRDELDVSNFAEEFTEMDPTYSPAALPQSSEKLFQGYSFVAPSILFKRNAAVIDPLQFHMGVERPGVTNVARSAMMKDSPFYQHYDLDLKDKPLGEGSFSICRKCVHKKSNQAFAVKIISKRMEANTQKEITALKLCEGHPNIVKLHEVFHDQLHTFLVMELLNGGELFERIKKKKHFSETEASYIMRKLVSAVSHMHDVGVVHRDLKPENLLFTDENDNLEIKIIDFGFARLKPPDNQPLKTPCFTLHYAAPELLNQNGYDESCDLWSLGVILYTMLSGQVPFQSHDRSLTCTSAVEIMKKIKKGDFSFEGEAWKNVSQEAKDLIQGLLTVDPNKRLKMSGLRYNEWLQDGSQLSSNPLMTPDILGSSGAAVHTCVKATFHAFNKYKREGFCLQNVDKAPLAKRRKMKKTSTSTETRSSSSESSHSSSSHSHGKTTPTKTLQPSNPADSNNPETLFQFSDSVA
Sequence of Phosphatidylinositol 4,5-bisphosphate 3-kinase catalytic subunit gamma isoform (P48736 whole entry, canonical isoform): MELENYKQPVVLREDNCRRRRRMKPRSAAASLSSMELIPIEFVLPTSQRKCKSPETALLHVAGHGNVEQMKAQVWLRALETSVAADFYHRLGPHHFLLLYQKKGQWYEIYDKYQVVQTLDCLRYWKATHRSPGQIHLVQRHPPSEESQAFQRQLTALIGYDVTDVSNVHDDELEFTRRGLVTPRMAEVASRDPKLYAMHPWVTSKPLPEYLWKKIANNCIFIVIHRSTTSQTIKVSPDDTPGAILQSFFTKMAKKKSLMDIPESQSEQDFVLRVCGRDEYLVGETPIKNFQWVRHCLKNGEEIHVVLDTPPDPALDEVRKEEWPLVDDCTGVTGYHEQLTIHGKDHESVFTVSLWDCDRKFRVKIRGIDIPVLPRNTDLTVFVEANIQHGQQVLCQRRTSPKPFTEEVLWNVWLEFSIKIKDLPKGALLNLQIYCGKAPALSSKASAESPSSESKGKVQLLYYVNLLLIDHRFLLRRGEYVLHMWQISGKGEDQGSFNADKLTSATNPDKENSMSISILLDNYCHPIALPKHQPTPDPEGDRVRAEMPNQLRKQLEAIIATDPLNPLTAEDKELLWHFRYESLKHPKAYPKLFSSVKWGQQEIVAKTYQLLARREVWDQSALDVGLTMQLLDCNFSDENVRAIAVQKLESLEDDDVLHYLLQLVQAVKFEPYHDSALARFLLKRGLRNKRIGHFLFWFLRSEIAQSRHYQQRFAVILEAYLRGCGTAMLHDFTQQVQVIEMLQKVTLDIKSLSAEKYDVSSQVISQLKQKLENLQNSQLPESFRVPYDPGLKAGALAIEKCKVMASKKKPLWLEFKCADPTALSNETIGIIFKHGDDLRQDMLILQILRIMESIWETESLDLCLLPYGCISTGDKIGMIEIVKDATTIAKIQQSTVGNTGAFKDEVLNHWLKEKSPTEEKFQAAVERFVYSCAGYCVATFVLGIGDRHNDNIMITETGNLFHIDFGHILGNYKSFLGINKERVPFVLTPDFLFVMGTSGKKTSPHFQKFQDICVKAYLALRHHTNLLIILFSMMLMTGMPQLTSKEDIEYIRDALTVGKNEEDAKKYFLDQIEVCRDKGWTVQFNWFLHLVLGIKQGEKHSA

`CCC(=O)N1CC[C@H](Nc2ncnc3c2CN(c2cnc(OC)c(C(F)(F)F)c2)CC3)C1` [LENIOLISIB]: the result in the data set on Rattus norvegicus [1] was Active. The IC50 was 0.084 to 0.14 µM in the data set with Cynomolgus monkey [2], 7.7 µM in data set [4], 2.23 µM in data set [5] and 4.7 µM in data set [7]. In the data set on Rattus norvegicus [3], the Cmax/dose is given as 391 nM. In the data set with Cynomolgus monkey [6], this compound yielded an AUC/dose of 2250 nM·h. The inhibition in data set [8] came out at 76%.
